Consider 15 compounds from ChEMBL document CHEMBL2412977, “Synthetic studies of centromere-associated protein-E (CENP-E) inhibitors: 1.Exploration of fused bicyclic core scaffolds using electrostatic potential map” (Bioorg Med Chem, 2013).

The subject of one data set is HeLa. The experiment in a line: Induction of mitotic arrest in human HeLa cells assessed as accumulation of phosphorylated histone H3 after 16 hrs by FACS analysis. Type of data set: functional, cell-based. The essentials:
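HeLa cells scored for phosphorylated histone H3 positive cell count (%) by FACS. EC50 is the concentration giving a response halfway between baseline and maximum p-HH3 positive count.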

The target in data set [1] is T1, Centromere-associated protein E (Homo sapiens, UniProt Q02224). Briefly: Inhibition of human ATPase activity of CENP-E motor domain assessed as ADP production after 60 mins by ADP-Glo luminescence assay. (ADP-Glo turns the ADP formed in a reaction into a luminescent signal.)
T1 sequence (Q02224 whole entry, the tested form may be a part): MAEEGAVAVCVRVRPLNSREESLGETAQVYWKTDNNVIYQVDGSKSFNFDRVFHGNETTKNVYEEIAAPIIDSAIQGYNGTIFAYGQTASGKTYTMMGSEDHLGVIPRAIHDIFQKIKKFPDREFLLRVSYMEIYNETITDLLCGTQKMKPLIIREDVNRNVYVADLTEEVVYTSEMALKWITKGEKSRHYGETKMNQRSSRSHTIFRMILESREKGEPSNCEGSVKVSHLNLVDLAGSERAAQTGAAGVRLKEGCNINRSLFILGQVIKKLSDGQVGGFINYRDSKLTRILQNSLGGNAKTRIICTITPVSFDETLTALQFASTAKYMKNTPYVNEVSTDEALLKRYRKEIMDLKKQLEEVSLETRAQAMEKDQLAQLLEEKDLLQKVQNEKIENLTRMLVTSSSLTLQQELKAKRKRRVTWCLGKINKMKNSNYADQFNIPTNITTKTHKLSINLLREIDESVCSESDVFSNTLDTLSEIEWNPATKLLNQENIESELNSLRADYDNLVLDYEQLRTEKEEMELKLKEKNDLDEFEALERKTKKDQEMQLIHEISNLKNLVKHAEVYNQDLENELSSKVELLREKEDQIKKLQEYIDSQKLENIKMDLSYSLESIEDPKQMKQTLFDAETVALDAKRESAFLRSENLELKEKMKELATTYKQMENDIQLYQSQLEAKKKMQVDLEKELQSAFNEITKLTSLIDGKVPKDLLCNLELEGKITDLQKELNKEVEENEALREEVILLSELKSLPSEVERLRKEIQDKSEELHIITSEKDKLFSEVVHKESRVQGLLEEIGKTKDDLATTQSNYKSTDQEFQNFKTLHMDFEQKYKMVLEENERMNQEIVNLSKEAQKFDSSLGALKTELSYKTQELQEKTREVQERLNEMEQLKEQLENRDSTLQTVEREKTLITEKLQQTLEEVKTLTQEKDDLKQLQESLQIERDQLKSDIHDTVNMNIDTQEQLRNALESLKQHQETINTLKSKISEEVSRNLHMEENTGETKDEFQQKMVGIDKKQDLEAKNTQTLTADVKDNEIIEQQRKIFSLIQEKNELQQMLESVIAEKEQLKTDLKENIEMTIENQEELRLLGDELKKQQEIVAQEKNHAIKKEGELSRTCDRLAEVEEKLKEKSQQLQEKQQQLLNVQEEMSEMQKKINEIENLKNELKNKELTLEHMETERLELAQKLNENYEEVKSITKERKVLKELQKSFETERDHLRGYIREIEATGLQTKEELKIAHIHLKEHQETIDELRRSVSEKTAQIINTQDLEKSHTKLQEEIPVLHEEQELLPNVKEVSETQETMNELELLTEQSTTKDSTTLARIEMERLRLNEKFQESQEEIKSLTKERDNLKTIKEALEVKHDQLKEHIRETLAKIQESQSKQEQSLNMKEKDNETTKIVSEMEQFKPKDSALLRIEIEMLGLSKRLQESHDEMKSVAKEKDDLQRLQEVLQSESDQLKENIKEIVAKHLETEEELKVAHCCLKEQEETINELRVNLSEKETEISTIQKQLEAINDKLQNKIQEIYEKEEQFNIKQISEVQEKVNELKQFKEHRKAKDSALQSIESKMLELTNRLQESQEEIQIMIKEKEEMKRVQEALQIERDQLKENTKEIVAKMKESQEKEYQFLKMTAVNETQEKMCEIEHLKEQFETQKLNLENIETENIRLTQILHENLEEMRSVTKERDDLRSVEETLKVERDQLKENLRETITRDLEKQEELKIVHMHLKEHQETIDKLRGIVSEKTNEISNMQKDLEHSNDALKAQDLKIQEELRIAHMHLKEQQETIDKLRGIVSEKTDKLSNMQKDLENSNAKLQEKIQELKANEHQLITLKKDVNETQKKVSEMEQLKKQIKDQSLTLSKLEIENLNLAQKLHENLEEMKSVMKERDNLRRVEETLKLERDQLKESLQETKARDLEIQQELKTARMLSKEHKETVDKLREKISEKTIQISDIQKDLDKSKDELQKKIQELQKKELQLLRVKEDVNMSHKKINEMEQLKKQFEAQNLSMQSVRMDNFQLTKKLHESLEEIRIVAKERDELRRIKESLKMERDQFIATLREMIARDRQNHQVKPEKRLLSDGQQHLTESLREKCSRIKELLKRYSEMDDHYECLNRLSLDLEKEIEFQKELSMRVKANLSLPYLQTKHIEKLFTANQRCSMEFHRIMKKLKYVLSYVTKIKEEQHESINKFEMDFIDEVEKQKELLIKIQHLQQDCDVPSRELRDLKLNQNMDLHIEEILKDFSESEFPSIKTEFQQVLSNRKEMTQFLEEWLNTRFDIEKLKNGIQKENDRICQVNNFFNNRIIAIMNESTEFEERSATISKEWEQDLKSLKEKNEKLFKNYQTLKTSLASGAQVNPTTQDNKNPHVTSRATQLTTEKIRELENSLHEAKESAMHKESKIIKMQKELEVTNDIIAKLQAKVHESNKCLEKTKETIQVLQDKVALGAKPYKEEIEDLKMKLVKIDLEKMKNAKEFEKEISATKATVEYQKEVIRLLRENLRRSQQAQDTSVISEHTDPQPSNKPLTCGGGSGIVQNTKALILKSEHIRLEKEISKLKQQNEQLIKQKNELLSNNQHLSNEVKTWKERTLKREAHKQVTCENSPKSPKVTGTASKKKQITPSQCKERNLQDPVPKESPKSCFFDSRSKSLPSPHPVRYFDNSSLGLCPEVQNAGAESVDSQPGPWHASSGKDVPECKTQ
Data set [2] is described as follows: Permeability of the compound at pH 7.4 by PAMPA. It is filed as ADME. The conditions noted are these: read-out: permeability. The gist of the method:
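Passive permeability measured in a parallel artificial membrane permeability assay (PAMPA) system at pH 7.4, reported in nm/sec.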
For orientation: PAMPA measures passive passage across an artificial lipid membrane.

For data set [3], the target named is T1, Centromere-associated protein E. The experiment in a line: Inhibition of ATPase activity of CENP-E motor domain (unknown origin) by high throughput screening assay.

As for `CN(C)CCN(Cc1ccc(Cl)c(Cl)c1)C(=O)c1cc2scc(Br)c2n1-c1ccc(F)cc1`, in the data set with HeLa, the EC50 turned out to be 3000 nM. In addition, the IC50 in data set [1] was determined as 32 nM. Further, the Papp in data set [2] amounted to 4.1 ×10⁻⁶ cm/s.
Turning to `CN(Cc1ccc(Cl)c(Cl)c1)C(=O)c1c(-c2ccc(F)cc2)c2cscc2c(=O)n1CCO`, the IC50 in data set [1] stood at 1800 nM.
`CN(Cc1cc(C(F)(F)F)cc(C(F)(F)F)c1)C(=O)c1c(-c2ccc(F)cc2)c2cscc2c(=O)n1C` registered an IC50 in data set [3] of 2100 nM.
Consider `CN(C)CCN(Cc1ccc(Cl)c(Cl)c1)C(=O)c1nc2cccc(Br)n2c1-c1ccc(F)cc1`, for which the EC50 in the data set with HeLa worked out at 1540 nM. In data set [1], the IC50 turned out to be 50 nM. The Papp in data set [2] stood at 35.3 ×10⁻⁶ cm/s.
As for `CN(C)CCN(Cc1ccc(Cl)c(Cl)c1)C(=O)c1cc2scc(Cl)c2n1-c1ccc(F)cc1`, the IC50 in data set [1] amounted to 35 nM.
Consider `CN(C)CCCn1c(C(=O)N(C)Cc2ccc(Cl)c(Cl)c2)c(-c2ccc(F)cc2)c2cscc2c1=O`, for which the IC50 in data set [1] came to 300 nM.
On to `CN(C)CCN(Cc1ccc(Cl)c(Cl)c1)C(=O)c1cc2scc(C#N)c2n1-c1ccc(F)cc1`, for which the IC50 in data set [1] came out at 540 nM.
Regarding `Cc1csc2cc(C(=O)N(CCN(C)C)Cc3ccc(Cl)c(Cl)c3)n(-c3ccc(F)cc3)c12`, the IC50 in data set [1] was determined as 370 nM.
The same measure, in the same setting: next, `Cc1c(C(=O)N(CCN(C)C)Cc2ccc(Cl)c(Cl)c2)n(-c2ccc(F)cc2)c2ccccc12`: 2100 nM; `CN(C)CCn1c(C(=O)N(C)Cc2ccc(Cl)c(Cl)c2)c(-c2ccc(F)cc2)c2cscc2c1=O`: 72 nM; `CN(C)CCN(Cc1ccc(Cl)c(Cl)c1)C(=O)c1c(-c2ccc(F)cc2)c2ccccc2n1C`: 8500 nM.
Turning to `CN(Cc1ccc(Cl)c(Cl)c1)C(=O)c1c(-c2ccc(F)cc2)c2cscc2c(=O)n1C`, the IC50 in data set [3] and in data set [1] was 1500 nM each time.
For `CN(C)CCN(Cc1ccc(Cl)c(Cl)c1)C(=O)c1cc2scc(C(F)(F)F)c2n1-c1ccc(F)cc1`, in data set [1], the IC50 came out at 140 nM.
As to `CN(C)CCN(Cc1ccc(Cl)c(Cl)c1)C(=O)c1c(-c2ccc(F)cc2)c2cscc2c(=O)n1C`, the IC50 in data set [1] was 100 nM.
On to `CN(C)CCN(Cc1ccc(Cl)c(Cl)c1)C(=O)c1cc2sccc2n1-c1ccc(F)cc1`, for which, in data set [1], the IC50 came out at 2000 nM.

The EC50 is the concentration at which the effect is half-maximal. In general, IC50 refers to the concentration needed to halve the response being measured.
